The results in this text go back to ChEMBL document CHEMBL3414458, “Discovery of novel 2,5-dioxoimidazolidine-based P2X(7) receptor antagonists as constrained analogues of KN62” (J Med Chem, 2015).

Calls of active or inactive are those of the source. No cut-off for these calls is given here.

Assay [1] relates to Mus musculus. The assay can be described thus: Downregulation of iNOS expression in ankle tissue of CII-induced DBA/1J mouse arthritic model at 25 to 50 mg/kg, ip measured 10 days post second CII booster by immunoblot analysis. It is filed as functional, organism-based. For orientation: In western blotting, separated proteins are transferred to a membrane and probed.
Assay [2] has as its system Mus musculus. As to the kind of experiment: Antiarthritic activity in CII-induced DBA/1J mouse arthritic model assessed as decrease in fibrosis at 50 mg/kg, ip measured 10 days post second CII booster by Hematoxylin and eosin staining relative to CII-treated control. More on the design: dose 50 mg/kg. It is filed as functional, organism-based. An outline of the steps:
(§1)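 Mouse type II collagen-induced arthritis; 50 mg/kg dosed by injection. Ankle histology was scored as cumulative arthritis injury scores against the vehicle-treated CII group.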

Assay [3] has as its system Rattus norvegicus. As to the kind of experiment: Antiinflammatory activity in Sprague-Dawley rat assessed as decrease in carrageenan-induced paw edema at 10 mg/kg, ip preincubated for 1 hr followed by carrageenan challenge measured after 3 to 6 hrs by plethysmometer relative to control. In general terms: In the carrageenan paw model, swelling and tenderness develop within hours.

Assay [4] has as its target T1, P2X purinoceptor 1 (Mus musculus) (UniProt P51576).
T1 sequence (whole entry): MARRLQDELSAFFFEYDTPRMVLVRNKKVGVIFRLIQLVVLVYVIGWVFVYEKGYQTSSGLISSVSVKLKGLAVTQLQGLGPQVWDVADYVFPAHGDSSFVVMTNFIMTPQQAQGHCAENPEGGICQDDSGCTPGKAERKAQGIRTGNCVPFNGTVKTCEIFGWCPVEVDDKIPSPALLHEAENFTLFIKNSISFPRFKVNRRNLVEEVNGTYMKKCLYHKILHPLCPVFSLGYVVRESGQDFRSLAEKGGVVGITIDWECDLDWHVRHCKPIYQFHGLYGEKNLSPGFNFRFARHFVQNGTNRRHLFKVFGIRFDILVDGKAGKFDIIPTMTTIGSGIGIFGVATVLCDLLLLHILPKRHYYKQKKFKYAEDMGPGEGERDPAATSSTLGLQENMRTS
The assay can be described thus: Antagonist activity at recombinant mouse P2X1 receptor overexpressed in Xenopus oocytes assessed as inhibition of ATP-induced ion current at 10 uM preincubated for 20 mins followed by ATP induction by two-electrode voltage clamping method relative to control. It is filed as cell-based. In a few lines:
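Two-electrode voltage clamp on Xenopus oocytes expressing the receptor after cRNA microinjection. Current was evoked by 2 µM ATP, with test compound at 10 µM.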
Background: Two-electrode voltage clamp is typically applied to oocytes expressing channels or transporters.

Assay [5] relates to Mus musculus. The assay can be described thus: Antiarthritic activity in CII-induced DBA/1J mouse arthritic model assessed as decrease in chronic inflammation at 50 mg/kg, ip measured 10 days post second CII booster by Hematoxylin and eosin staining relative to CII-treated control. It is filed as functional, organism-based. More on the design: dose 50 mg/kg. An outline of the steps: as §1

The target in assay [6] is T2, P2X purinoceptor 7 (Homo sapiens) (UniProt Q99572).
T2 sequence (whole entry): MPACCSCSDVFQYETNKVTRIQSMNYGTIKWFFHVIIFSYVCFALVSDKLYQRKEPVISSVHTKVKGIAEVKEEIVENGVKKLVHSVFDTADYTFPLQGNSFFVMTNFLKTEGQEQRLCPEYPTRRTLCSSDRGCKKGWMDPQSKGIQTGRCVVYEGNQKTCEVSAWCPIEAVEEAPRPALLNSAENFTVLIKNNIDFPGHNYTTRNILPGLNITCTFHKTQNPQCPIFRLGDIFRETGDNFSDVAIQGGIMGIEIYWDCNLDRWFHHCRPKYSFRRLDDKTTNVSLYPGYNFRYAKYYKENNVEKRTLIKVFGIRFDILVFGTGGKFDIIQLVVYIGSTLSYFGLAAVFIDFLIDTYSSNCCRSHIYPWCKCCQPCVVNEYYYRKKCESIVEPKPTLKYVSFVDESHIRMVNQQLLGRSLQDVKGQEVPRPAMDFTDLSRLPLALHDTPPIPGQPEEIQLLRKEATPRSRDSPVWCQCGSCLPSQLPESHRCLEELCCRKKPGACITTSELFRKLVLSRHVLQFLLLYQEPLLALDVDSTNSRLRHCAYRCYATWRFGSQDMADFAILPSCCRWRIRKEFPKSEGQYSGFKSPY
As to the kind of experiment: Competitive antagonist activity at recombinant human P2X7 receptor expressed in HEK293 cells assessed as inhibition of BzATP-induced intracellular ethidium bromide uptake at 0.1 to 1 uM after 2 hrs by fluorescence assay in presence of BzATP. It is filed as cell-based. In a few lines: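 HEK293 cells stably expressing recombinant human P2X7 were stimulated with BzATP, and ethidium ion accumulation was read as the measure of pore activity.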

Assay [7] has as its system Mus musculus. As to the kind of experiment: Antiarthritic activity in CII-induced DBA/1J mouse arthritic model assessed as decrease in abcess formation at 50 mg/kg, ip measured 10 days post second CII booster by Hematoxylin and eosin staining relative to CII-treated control. It is filed as functional, organism-based. More on the design: dose 50 mg/kg. An outline of the steps: as §1

Broadly, the inhibition is the change of the read-out against control, counted positive when it falls. In the case of `O=C1NC(=O)N(C2CCN(C(=O)c3ccc(Cl)c(C(F)(F)F)c3)CC2)C1Cc1ccc(OS(=O)(=O)c2cccc3cnccc23)cc1` (racemic), the result in assay [1], in assay [2], in assay [3], in assay [5] and in assay [7] was Active. The inhibition in assay [4] was 16%. Moreover, in assay [6], the inhibition result was “Active”.
